Here are results for 17 compounds from ChEMBL document CHEMBL3351351, “Synthesis and evaluation of sulfonylethyl-containing phosphotriesters of 3'-azido-3'-deoxythymidine as anticancer prodrugs” (Bioorg Med Chem, 2014).

Data set [1] relates to MCF7. The data set is described as follows: Cytotoxicity against human MCF7 cells after 72 hrs by MTT assay. It counts as functional, cell-based. The conditions noted are these: MCF7, 72 h. (Formazan colour is commonly taken as a measure of viable cells.)
The nature of data set [2]: Cytotoxicity against human KB-3-1 cells after 72 hrs by MTT assay. It is filed as functional, cell-based. The conditions noted are these: KB 3-1, 72 h.
Data set [3] has as its system 143B. The data set is described as follows: Cytotoxicity against human 143B cells after 72 hrs by MTT assay. It counts as functional, cell-based.
Data set [4] in a line: Half life in 0.1 M phosphate buffer at pH 7.4 at 37 degC by TLC. It counts as physicochemical. Put shortly:
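Compound incubated in 0.1 M phosphate buffer pH 7.4 at 37 °C with shaking for varying times. Stopped with 2.0 M acetate buffer (pH 5) and ethanol, then chilled on ice and analysed by TLC. Percent parent left relative to zero-time control plotted against time; t1/2 = ln2/k from decay rate constant; mean ± SD of three independent experiments.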

Data set [5] relates to SW-620. Kind of data set: Cytotoxicity against human SW620 cells after 72 hrs by MTT assay. The conditions noted are these: SW-620, 72 h. It is filed as functional, cell-based.
Data set [6] is described as follows: Cytotoxicity against human H460 cells after 72 hrs by MTT assay. The conditions noted are these: NCI-H460, 72 h. It counts as functional, cell-based.
Data set [7] can be described thus: Half life in human plasma by TLC. It is filed as ADME, cell-free. Summed up: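 Freshly reconstituted lyophilized human plasma in 0.1 M phosphate buffer pH 7.4 (0.4 mL plasma solution plus 0.1 mL drug solution) incubated at 37 °C. Stopped as for the buffer test, proteins spun out at 3000 × g for 30 min, supernatant run on TLC. Half-life from first-order decay, three independent experiments; the ratio compares it with the buffer half-life.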

The subject of data set [8] is 143B. The data set is described as follows: Cytotoxicity against human thymidine kinase-deficient 143B cells after 72 hrs by MTT assay. It counts as functional, cell-based.
Data set [9] deals with 143B. The data set is described as follows: Ratio of IC50 for human thymidine kinase-deficient 143B cells to IC50 for human 143B cells. It is filed as functional. Put shortly: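 143B kept in EMEM with 10% FBS and 1% penicillin/streptomycin; the TK-deficient 143B/TK⁻ line kept in EMEM with 0.015 mg/mL 5-BrdU.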

As usually defined, the IC50 is the concentration that gives 50% inhibition. As a reminder, the half-life is how long it takes for the measured level to halve. Read a low half-life as rapid decline. As to `Cc1cn([C@H]2C[C@H](N=[N+]=[N-])[C@@H](COP(=O)(OCCS(=O)(=O)c3ccccc3)OCCS(=O)(=O)c3ccccc3)O2)c(=O)[nH]c1=O`, the IC50 is 16.3 µM in [1]; 11 µM in [2]; 16.3 µM in [3]; 43 µM in data set [5]; 7.59 µM in [6]. Besides, the half-life in data set [4] was 0.71 h; in data set [7], 0.23 h.
For `Cc1ccc(S(=O)(=O)CCOP(=O)(OCCS(=O)(=O)c2ccc(C)cc2)OC[C@H]2O[C@@H](n3cc(C)c(=O)[nH]c3=O)C[C@@H]2N=[N+]=[N-])cc1`, the IC50 amounted to 19.6 µM in [1]; 14.4 µM in data set [2]; 19.6 µM in data set [3]; 46.6 µM in data set [5]; 11.3 µM in data set [6]. The figures for the half-life in data set [4] and in data set [7] were 1.09 h and 0.4 h, respectively.
For the compound `COc1ccc(S(=O)(=O)CCOP(=O)(OCCS(=O)(=O)c2ccc(OC)cc2)OC[C@H]2O[C@@H](n3cc(C)c(=O)[nH]c3=O)C[C@@H]2N=[N+]=[N-])cc1`, the IC50 in [1] is 6.38 µM; in data set [2], 4.68 µM; in data set [8], 5.16 µM; in [3], 5.45 µM; in data set [5] it was 7.62 µM; in [6] it was 1.71 µM. The “Ratio IC50” value in data set [9] stood at 0.9. The half-life is 1.44 h in data set [4] and 0.55 h in data set [7].
`Cc1cn([C@H]2C[C@H](N=[N+]=[N-])[C@@H](COP(=O)(OCCS(=O)(=O)c3ccc(Cl)cc3)OCCS(=O)(=O)c3ccc(Cl)cc3)O2)c(=O)[nH]c1=O`: the IC50 turned out to be 9.46 µM in data set [1]; 7.84 µM in data set [2]; 8.8 µM in data set [8]; 7.83 µM in data set [3]; 11.6 µM in data set [5]; 4.47 µM in data set [6]. Also, the “Ratio IC50” value in data set [9] is reported as 1.1. For the same compound, the half-life was 0.36 h in data set [4] and 0.13 h in data set [7].
For `Cc1cn([C@H]2C[C@H](N=[N+]=[N-])[C@@H](COP(=O)(OCCS(=O)(=O)c3ccc([N+](=O)[O-])cc3)OCCS(=O)(=O)c3ccc([N+](=O)[O-])cc3)O2)c(=O)[nH]c1=O`, the IC50 in [1] worked out at 22.9 µM; in [2], 20.4 µM; in data set [3], 23.1 µM; in data set [5], 57 µM; in data set [6], 15.2 µM. The values for the half-life in data set [4] and in data set [7] were 0.07 h and 0.02 h, respectively.
On to `Cc1cn([C@H]2C[C@H](N=[N+]=[N-])[C@@H](COP(=O)(OCC(C)S(=O)(=O)c3ccccc3)OCC(C)S(=O)(=O)c3ccccc3)O2)c(=O)[nH]c1=O` (some centres undefined), for which the IC50 in data set [1] worked out at 27.6 µM; in data set [2], 25.2 µM; in data set [3] it was 27.4 µM; in data set [5], 68.2 µM; in data set [6], 23.7 µM. Besides, the half-life in [4] was 13.6 h; in data set [7], 4.21 h.
On to `Cc1cn([C@H]2C[C@H](N=[N+]=[N-])[C@@H](COP(=O)(OC(C)CS(=O)(=O)c3ccccc3)OC(C)CS(=O)(=O)c3ccccc3)O2)c(=O)[nH]c1=O` (some centres undefined), for which the IC50 in [1] worked out at 22.4 µM; in data set [2], 18.4 µM; in [3], 22.5 µM; in data set [5] it was 54.8 µM; in data set [6], 14.6 µM. The half-life is 3.56 h in [4] and 1.35 h in data set [7].
Take `CCC(CS(=O)(=O)c1ccccc1)OP(=O)(OC[C@H]1O[C@@H](n2cc(C)c(=O)[nH]c2=O)C[C@@H]1N=[N+]=[N-])OC(CC)CS(=O)(=O)c1ccccc1` (some centres undefined): the IC50 in data set [1] came out at 12.2 µM; in [2] it was 8.28 µM; in data set [8], 13.3 µM; in [3], 11.5 µM; in data set [5] it was 27.8 µM; in [6], 5.13 µM. Besides, the “Ratio IC50” value in data set [9] worked out at 1.2. For the same compound, the half-life in data set [4] is 5.42 h; in [7], 1.77 h.
Take `Cc1cn([C@H]2C[C@H](N=[N+]=[N-])[C@@H](COP(=O)(OC(C)C(C)S(=O)(=O)c3ccccc3)OC(C)C(C)S(=O)(=O)c3ccccc3)O2)c(=O)[nH]c1=O` (some centres undefined): the IC50 in data set [1] is 26.8 µM; in [2], 24.2 µM; in data set [3] it was 26.4 µM; in [5] it was 66.7 µM; in data set [6] it was 22.2 µM. The half-life in data set [4] is 279 h; in data set [7], 70.1 h.
Regarding `Cc1cn([C@H]2C[C@H](N=[N+]=[N-])[C@@H](COP(=O)(OCC(c3ccccc3)S(=O)(=O)c3ccccc3)OCC(c3ccccc3)S(=O)(=O)c3ccccc3)O2)c(=O)[nH]c1=O` (some centres undefined), the 50% inhibitory concentration (IC50) in data set [1] stood at 14.1 µM; in [2] it was 9.82 µM; in data set [8], 19.7 µM; in [3], 14.2 µM; in data set [5] it was 42.2 µM; in data set [6] it was 7.13 µM. In data set [9], the “Ratio IC50” value is listed as 1.2. Besides, the figures for the half-life in data set [4] and in [7] were 2.16 h and 0.51 h, respectively.
With `Cc1cn([C@H]2C[C@H](N=[N+]=[N-])[C@@H](COP(=O)(OCCS(=O)(=O)c3ccccc3)Oc3ccccc3)O2)c(=O)[nH]c1=O` (some centres undefined), the IC50 in data set [1] amounted to 25.3 µM; in data set [2], 21.7 µM; in data set [3], 25.4 µM; in [5], 62.1 µM; in data set [6], 18.2 µM. Moreover, the half-life in [4] was 1.22 h; in data set [7], 0.45 h.
Consider `Cc1ccc(OP(=O)(OCCS(=O)(=O)c2ccccc2)OC[C@H]2O[C@@H](n3cc(C)c(=O)[nH]c3=O)C[C@@H]2N=[N+]=[N-])cc1` (some centres undefined), for which the concentration for half-maximal inhibition (IC50) in [1] is 28.2 µM; in [2] it was 27.1 µM; in data set [3], 28.3 µM; in data set [5], 71.7 µM; in data set [6], 24.7 µM. Also, the figures for the half-life in data set [4] and in data set [7] were 1.32 h and 0.6 h, respectively.
For `COc1ccc(OP(=O)(OCCS(=O)(=O)c2ccccc2)OC[C@H]2O[C@@H](n3cc(C)c(=O)[nH]c3=O)C[C@@H]2N=[N+]=[N-])cc1` (some centres undefined), the half-maximal inhibitory concentration (IC50) in [1] came out at 20.4 µM; in data set [2], 15.2 µM; in data set [8], 25.3 µM; in data set [3] it was 20.2 µM; in data set [5], 47.3 µM; in data set [6], 12.3 µM. In data set [9], the “Ratio IC50” value worked out at 1.3. Further, the half-life in data set [4] is 1.53 h; in [7], 0.6 h.
Consider `Cc1cn([C@H]2C[C@H](N=[N+]=[N-])[C@@H](COP(=O)(OCCS(=O)(=O)c3ccccc3)Oc3ccc(F)cc3)O2)c(=O)[nH]c1=O` (some centres undefined), for which the IC50 amounted to 26.2 µM in [1]; 23.3 µM in data set [2]; 26.6 µM in [3]; 64.5 µM in data set [5]; 20.8 µM in data set [6]. In addition, the results for the half-life in data set [4] and in [7] were 1.08 h and 0.37 h, respectively.
For the compound `Cc1cn([C@H]2C[C@H](N=[N+]=[N-])[C@@H](COP(=O)(OCCS(=O)(=O)c3ccccc3)Oc3ccc(Cl)cc3)O2)c(=O)[nH]c1=O` (some centres undefined), the IC50 in data set [1] turned out to be 25 µM; in data set [2], 21.4 µM; in data set [3] it was 24.4 µM; in data set [5], 61.3 µM; in [6] it was 17.9 µM. Besides, the results for the half-life in data set [4] and in data set [7] were 0.79 h and 0.35 h, respectively.
With `Cc1ccc(OP(=O)(OCCSc2ccccc2)OC[C@H]2O[C@@H](n3cc(C)c(=O)[nH]c3=O)C[C@@H]2N=[N+]=[N-])cc1` (some centres undefined), the half-life in data set [4] is 12 h; in data set [7], 20 h.
For `Cc1cn([C@H]2C[C@H](N=[N+]=[N-])[C@@H](CO)O2)c(=O)[nH]c1=O` [ZIDOVUDINE], the IC50 in [1] was 13.7 µM; in data set [2], 9.17 µM; in [8] it was 148 µM; in data set [3], 12.2 µM; in data set [5], 39.1 µM; in [6], 6.81 µM. Moreover, the “Ratio IC50” value in data set [9] came out at 12.1.
